Assay results from ChEMBL document CHEMBL1629615, “Intrapulmonary pharmacokinetics and pharmacodynamics of posaconazole at steady state in healthy subjects” (Antimicrob Agents Chemother, 2009).

What was measured:
[1] = Cmax in healthy human plasma at 400 mg, po every 12 hrs for 7 days; assay type: ADME, organism-based; set-up: dose 400 mg, route oral
How it was run: (§1)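 Noncompartmental analysis of day-8 concentration-time data after 14 oral 400 mg doses every 12 h. Plasma parameters came from each subject's profile. ELF and alveolar cell values came from mean concentrations at each BAL time (3 to 24 h). AUC0-12 was calculated by the linear trapezoidal method.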

[2] = Cmax in healthy human lung epithelial lining fluid at 400 mg, po every 12 hrs for 7 days; assay type: ADME, organism-based; set-up: dose 400 mg, route oral; how it was run: as §1
[3] = Cmax in healthy human alveolar cell at 400 mg, po every 12 hrs for 7 days; assay type: ADME, organism-based, Lung, Pneumocyte; set-up: dose 400 mg, route oral; details: alveolar cells; how it was run: as §1
[4] = Tmax in healthy human plasma at 400 mg, po every 12 hrs for 7 days; assay type: ADME, organism-based; how it was run: as §1
[5] = Tmax in healthy human lung epithelial lining fluid at 400 mg, po every 12 hrs for 7 days; assay type: ADME, organism-based; how it was run: as §1
[6] = Tmax in healthy human alveolar cell at 400 mg, po every 12 hrs for 7 days; assay type: ADME, organism-based, Pneumocyte; details: alveolar cells; how it was run: as §1
[7] = AUC (0 to 12 hrs) in healthy human plasma at 400 mg, po every 12 hrs for 7 days; assay type: ADME, organism-based; set-up: dose 400 mg, time < 12 hr, route oral; how it was run: as §1
[8] = AUC (0 to 12 hrs) in healthy human lung epithelial lining fluid at 400 mg, po every 12 hrs for 7 days; assay type: ADME, organism-based; set-up: time < 12 hr, dose 400 mg, route oral; how it was run: as §1
[9] = AUC (0 to 12 hrs) in healthy human alveolar cell at 400 mg, po every 12 hrs for 7 days; assay type: ADME, organism-based, Pneumocyte; set-up: time < 12 hr, dose 400 mg, route oral; details: alveolar cells; how it was run: as §1
[10] = Ratio of Cmax in healthy human plasma at 400 mg, po every 12 hrs for 7 days to MIC90 for Aspergillus spp.; assay type: functional
[11] = Ratio of Cmax in healthy human lung epithelial lining fluid at 400 mg, po every 12 hrs for 7 days to MIC90 for Aspergillus spp.; assay type: functional
[12] = Ratio of Cmax in healthy human alveolar cell at 400 mg, po every 12 hrs for 7 days to MIC90 for Aspergillus spp.; assay type: functional, Pneumocyte
[13] = Ratio of AUC (0 to 24 hrs) in healthy human plasma at 400 mg, po every 12 hrs for 7 days to MIC90 for Aspergillus spp.; assay type: functional
[14] = Ratio of AUC (0 to 24 hrs) in healthy human lung epithelial lining fluid at 400 mg, po every 12 hrs for 7 days to MIC90 for Aspergillus spp.; assay type: functional
[15] = Ratio of AUC (0 to 24 hrs) in healthy human alveolar cell at 400 mg, po every 12 hrs for 7 days to MIC90 for Aspergillus spp.; assay type: functional, Pneumocyte
[16] = Drug level in healthy human plasma at 400 mg, po every 12 hrs for 7 days measured after 3 hrs of last dose; assay type: ADME, organism-based; details: read-out: Drug uptake
How it was run: (§2)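 Same dosing: 400 mg oral suspension after a high-fat meal every 12 h, 14 doses. Blood went into EDTA tubes at 0, 3, 5, 8, 12 and 24 h after the final dose and was spun at 1,300 x g for 10 min at 4°C. Plasma was frozen and assayed by validated LC-MS/MS, LLOQ 1.00 ng/ml, calibration 1.00 to 4,000 ng/ml.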

[17] = Drug level in healthy human plasma at 400 mg, po every 12 hrs for 7 days measured after 5 hrs of last dose; assay type: ADME, organism-based; details: read-out: Drug uptake; how it was run: as §2
[18] = Drug level in healthy human plasma at 400 mg, po every 12 hrs for 7 days measured after 8 hrs of last dose; assay type: ADME, organism-based; details: read-out: Drug uptake; how it was run: as §2
[19] = Drug level in healthy human plasma at 400 mg, po every 12 hrs for 7 days measured after 12 hrs of last dose; assay type: ADME, organism-based; details: read-out: Drug uptake; how it was run: as §2
[20] = Drug level in healthy human plasma at 400 mg, po every 12 hrs for 7 days measured after 24 hrs of last dose; assay type: ADME, organism-based; details: read-out: Drug uptake; how it was run: as §2
[21] = Drug level in healthy human alveolar cell at 400 mg, po every 12 hrs for 7 days measured after 3 hrs of last dose; assay type: ADME, organism-based, Pneumocyte; details: alveolar cells, read-out: Drug uptake
How it was run: (§3)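 Healthy adults got 400 mg oral suspension (40 mg/ml) 10 min after a high-fat meal every 12 h, for 14 doses over 8 days. Each subject had one bronchoscopy with BAL under topical lidocaine, no sedation, at 3, 5, 8, 12 or 24 h after the last dose. BAL fluid was spun at 400 x g for 5 min at 4°C. Supernatant and cell pellet were frozen at –70°C and assayed by LC-MS/MS against a plasma calibration curve. ELF volume was derived from urea.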

[22] = Drug level in healthy human alveolar cell at 400 mg, po every 12 hrs for 7 days measured after 5 hrs of last dose; assay type: ADME, organism-based, Pneumocyte; details: alveolar cells, read-out: Drug uptake; how it was run: as §3
[23] = Drug level in healthy human alveolar cell at 400 mg, po every 12 hrs for 7 days measured after 8 hrs of last dose; assay type: ADME, organism-based, Pneumocyte; details: alveolar cells, read-out: Drug uptake; how it was run: as §3
[24] = Drug level in healthy human alveolar cell at 400 mg, po every 12 hrs for 7 days measured after 12 hrs of last dose; assay type: ADME, organism-based, Pneumocyte; details: alveolar cells, read-out: Drug uptake; how it was run: as §3
[25] = Drug level in healthy human alveolar cell at 400 mg, po every 12 hrs for 7 days measured after 24 hrs of last dose; assay type: ADME, organism-based, Pneumocyte; details: alveolar cells, read-out: Drug uptake; how it was run: as §3
[26] = Drug level in healthy human lung epithelial lining fluid at 400 mg, po every 12 hrs for 7 days measured after 3 hrs of last dose; assay type: ADME, organism-based; details: read-out: Drug uptake; how it was run: as §3
[27] = Drug level in healthy human lung epithelial lining fluid at 400 mg, po every 12 hrs for 7 days measured after 5 hrs of last dose; assay type: ADME, organism-based; details: read-out: Drug uptake; how it was run: as §3
[28] = Drug level in healthy human lung epithelial lining fluid at 400 mg, po every 12 hrs for 7 days measured after 8 hrs of last dose; assay type: ADME, organism-based; details: read-out: Drug uptake; how it was run: as §3
[29] = Drug level in healthy human lung epithelial lining fluid at 400 mg, po every 12 hrs for 7 days measured after 12 hrs of last dose; assay type: ADME, organism-based; details: read-out: Drug uptake; how it was run: as §3
[30] = Drug level in healthy human lung epithelial lining fluid at 400 mg, po every 12 hrs for 7 days measured after 24 hrs of last dose; assay type: ADME, organism-based; details: read-out: Drug uptake; how it was run: as §3
[31] = Ratio of Drug level in healthy human alveolar cell to drug level in healthy human plasma at 400 mg, po every 12 hrs for 7 days measured after 3 hrs of last dose; assay type: ADME, organism-based, Pneumocyte; details: alveolar cells / plasma
[32] = Ratio of Drug level in healthy human alveolar cell to drug level in healthy human plasma at 400 mg, po every 12 hrs for 7 days measured after 5 hrs of last dose; assay type: ADME, organism-based, Pneumocyte; details: alveolar cells / plasma
[33] = Ratio of Drug level in healthy human alveolar cell to drug level in healthy human plasma at 400 mg, po every 12 hrs for 7 days measured after 8 hrs of last dose; assay type: ADME, organism-based, Pneumocyte; details: alveolar cells / plasma
[34] = Ratio of Drug level in healthy human alveolar cell to drug level in healthy human plasma at 400 mg, po every 12 hrs for 7 days measured after 12 hrs of last dose; assay type: ADME, organism-based, Pneumocyte; details: alveolar cells / plasma
[35] = Ratio of Drug level in healthy human alveolar cell to drug level in healthy human plasma at 400 mg, po every 12 hrs for 7 days measured after 24 hrs of last dose; assay type: ADME, organism-based, Pneumocyte; details: alveolar cells / plasma
[36] = Ratio of Drug level in healthy human lung epithelial lining fluid to drug level in healthy human plasma at 400 mg, po every 12 hrs for 7 days measured after 3 hrs of last dose; assay type: ADME, organism-based
[37] = Ratio of Drug level in healthy human lung epithelial lining fluid to drug level in healthy human plasma at 400 mg, po every 12 hrs for 7 days measured after 5 hrs of last dose; assay type: ADME, organism-based
[38] = Ratio of Drug level in healthy human lung epithelial lining fluid to drug level in healthy human plasma at 400 mg, po every 12 hrs for 7 days measured after 8 hrs of last dose; assay type: ADME, organism-based
[39] = Ratio of Drug level in healthy human lung epithelial lining fluid to drug level in healthy human plasma at 400 mg, po every 12 hrs for 7 days measured after 12 hrs of last dose; assay type: ADME, organism-based
[40] = Ratio of Drug level in healthy human lung epithelial lining fluid to drug level in healthy human plasma at 400 mg, po every 12 hrs for 7 days measured after 24 hrs of last dose; assay type: ADME, organism-based
[41] = T>MIC90 in healthy human lung epithelial lining fluid at 400 mg, po every 12 hrs for 7 days; assay type: functional
[42] = T>MIC90 in healthy human alveolar cell at 400 mg, po every 12 hrs for 7 days; assay type: functional, Pneumocyte
[43] = test system: Plasma; assay: T>MIC90 in healthy human plasma at 400 mg, po every 12 hrs for 7 days; assay type: functional
[44] = test system: Homo sapiens; assay: Toxicity in healthy human plasma assessed as blood chemistry analysis at 400 mg, po every 12 hrs for 7 days; assay type: organism-based; details: in vivo
How it was run: (§4)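 Safety in healthy adults (21 to 55 y) given 400 mg orally every 12 h with a high-fat meal for 14 doses. Screening blood chemistry, hematology, urinalysis and ECG (corrected QT) were repeated on day 8.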

[45] = test system: Homo sapiens; assay: Toxicity in healthy human plasma assessed as hematological analysis at 400 mg, po every 12 hrs for 7 days; assay type: organism-based; details: in vivo; how it was run: as §4
[46] = test system: Homo sapiens; assay: Toxicity in healthy human assessed as urine analysis at 400 mg, po every 12 hrs for 7 days; assay type: organism-based; details: in vivo; how it was run: as §4
[47] = test system: Homo sapiens; assay: Toxicity in healthy human assessed as vital adverse effects at 400 mg, po every 12 hrs for 7 days; assay type: organism-based; details: in vivo; how it was run: as §4
[48] = Half life in human; assay type: ADME, organism-based; details: in vivo
[49] = Protein binding in human; assay type: ADME, organism-based; details: in vivo, read-out: PB
[50] = test system: Homo sapiens; assay: Cardiotoxicity in healthy human assessed as corrected QT intervals at 400 mg, po every 12 hrs for 8 days; details: in vivo

Structure (SMILES): CC[C@@H]([C@H](C)O)n1ncn(-c2ccc(N3CCN(c4ccc(OC[C@@H]5CO[C@@](Cn6cncn6)(c6ccc(F)cc6F)C5)cc4)CC3)cc2)c1=O [POSACONAZOLE]
- Cmax [1]: 2080 ng/mL
- Cmax [2]: 1860 ng/mL
- Cmax [3]: 87700 ng/mL
- Tmax [4]: 3.6 h
- Tmax [5]: 5 h
- Tmax [6]: 5 h
- AUC at 12 h [7]: 21900 ng·h/mL
- AUC at 12 h [8]: 18300 ng·h/mL
- AUC at 12 h [9]: 715000 ng·h/mL
- Ratio [10]: 4.15
- Ratio [11]: 3.72
- Ratio [12]: 175
- Ratio [13]: 87.6
- Ratio [14]: 73.2
- Ratio [15]: 2860
- concentration at 3 h [16]: 1930 ng/mL
- concentration at 5 h [17]: 1930 ng/mL
- concentration at 8 h [18]: 1730 ng/mL
- concentration at 12 h [19]: 1620 ng/mL
- concentration at 24 h [20]: 1280 ng/mL
- concentration at 3 h [21]: 46200 ng/mL
- concentration at 5 h [22]: 87700 ng/mL
- concentration at 8 h [23]: 60900 ng/mL
- concentration at 12 h [24]: 49000 ng/mL
- concentration at 24 h [25]: 60700 ng/mL
- concentration at 3 h [26]: 1660 ng/mL
- concentration at 5 h [27]: 1860 ng/mL
- concentration at 8 h [28]: 1690 ng/mL
- concentration at 12 h [29]: 1020 ng/mL
- concentration at 24 h [30]: 1800 ng/mL
- Kp at 3 h [31]: 34.5
- Kp at 5 h [32]: 44.3
- Kp at 8 h [33]: 32.5
- Kp at 12 h [34]: 27.3
- Kp at 24 h [35]: 34.9
- Kp at 3 h [36]: 1.08
- Kp at 5 h [37]: 0.75
- Kp at 8 h [38]: 0.95
- Kp at 12 h [39]: 0.59
- Kp at 24 h [40]: 0.92
- T>MIC90 [41]: 24 h
- T>MIC90 [42]: 24 h
- T>MIC90 [43]: 22.3 h
- Activity [44]: Non-toxic
- Activity [45]: Non-toxic
- Activity [46]: Non-toxic
- Activity [47]: Non-toxic
- half-life [48]: 35 h
- fraction unbound [49]: < 0.02
- Activity [50]: Non-toxic
